Most compounds without a hit are left out; they make up all but 2.5% or so of the library.
Efflux pump inh = blocks antifungal efflux pumps in multiplex yeast assay; S. cerevisiae Candida pump triplex, Nile Red efflux; AID 485275; inhibition, % at 10 µM; hit rate 0.44% among 330,000;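 active = plate passing quality check with inhibition over a set limit, or well fluorescence over plate mean plus 4 SD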;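 note: Nile Red retained in pooled yeast measured as flow cytometry median fluorescence; 0% = buffer negative control and 100% = Enniatin B positive control; higher means more Nile Red kept so more efflux inhibition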
MEKK3 PB1 HTS = modulators (inhibitors or enhancers) of MEK5 binding to human MEKK3 PB1 domain; Q99759; hit rate 1.4% among 290,000; AID 1529; binding response (% of control), % at 10 µM; bead-based flow cytometry, Alexa488-MEK5 binding to MEKK3; actives lie on both sides; 0 = blocked by unlabeled MEK5, 100 = vehicle;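 active = binding response more than 3 SD above or below the average of its plate-row segment, actives on both sides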;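 note: Alexa488 bead fluorescence after subtracting the streptavidin-only scavenger bead signal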
ABCB1 inh = inhibitors of human ABCB1 transporter, ABCG2 counter-screen; P08183; CCRF-Adr cells, JC-1 efflux, flow cytometry; inhibition, % at 6.6 µM; hit rate 0.067% among 190,000; in the data active = inhibition above about 40%;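 note: 0% = vehicle and 100% = reference inhibitor; higher value means more JC-1 retained so stronger ABCB1 efflux block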
MEKK2mut PB1 HTS = signal of MEK5 binding to mutant human MEKK2 PB1 domain. bead flow cytometry, Alexa488-MEK5 binding to MEKK2 mutant. percent response, % at 10 µM. hit rate 0.35% among 290,000; in the data active = percent response above about 24%, passing the limit was not always enough
ABCG2 block = blocks JC-1 efflux by human ABCG2 transporter | inhibition, % at 6.6 µM | hit rate 0.1% among 190,000 | IgMXP3 cells, flow cytometry;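 active = inhibition above 80%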;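 note: 0% = DMSO and 100% = nicardipine control wells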
Target sequence (Q9UNQ0 whole entry, looked up): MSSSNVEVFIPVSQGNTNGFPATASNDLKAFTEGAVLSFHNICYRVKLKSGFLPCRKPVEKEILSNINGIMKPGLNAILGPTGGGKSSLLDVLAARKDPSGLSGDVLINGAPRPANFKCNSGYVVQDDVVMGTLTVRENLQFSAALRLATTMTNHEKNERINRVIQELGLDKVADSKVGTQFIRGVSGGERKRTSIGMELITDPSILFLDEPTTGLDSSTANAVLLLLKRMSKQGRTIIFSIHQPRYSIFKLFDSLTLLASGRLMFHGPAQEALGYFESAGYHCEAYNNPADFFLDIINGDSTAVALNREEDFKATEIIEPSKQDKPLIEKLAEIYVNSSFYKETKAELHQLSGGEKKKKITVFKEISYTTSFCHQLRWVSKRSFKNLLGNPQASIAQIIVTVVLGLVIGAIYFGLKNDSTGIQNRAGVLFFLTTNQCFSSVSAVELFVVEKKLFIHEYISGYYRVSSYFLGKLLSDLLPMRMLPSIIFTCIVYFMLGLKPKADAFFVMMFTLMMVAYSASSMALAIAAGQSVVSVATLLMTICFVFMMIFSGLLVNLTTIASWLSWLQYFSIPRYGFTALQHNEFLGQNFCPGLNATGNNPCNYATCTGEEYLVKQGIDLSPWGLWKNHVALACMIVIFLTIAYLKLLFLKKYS
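test system = two drug-resistant human cell lines, ABCG2 and ABCB1 | amount = 3 million cells/mL final, two lines in 1:1 ratio | reagent = JC-1 transporter substrate | doses = one concentration, 6.6 µM final | incubation = 10 min at 25 °C | signal = flow cytometric JC-1 green MFI at 530 nm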
MEKK2 WT-MEK5 = raises or lowers MEK5 binding to wildtype human MEKK2 PB1 domain. hit rate 1.1% among 290,000. Q9Y2U5. binding response (% of control), % at 10 µM. bead flow cytometry, Alexa488-MEK5 binding to MEKK2 WT; actives lie on both sides; in the data active = binding response below about 67% or above about 130%
MEKK2wt confirm = raises or lowers MEK5 binding to wildtype human MEKK2, retest; AID 1892; hit rate 2.4% among 5,900; binding response (% of control), % at 10 µM; shares compounds with MEKK3 PB1 HTS; bead flow cytometry, Alexa488-MEK5 binding to MEKK2 WT; actives lie on both sides; in the data active = binding response below about 16% or above about 210%; inactive = in between
MEKK2mut confirm = signal of MEK5 binding to mutant human MEKK2, retest | shares compounds with MEKK3 PB1 HTS | bead flow cytometry, Alexa488-MEK5 binding to MEKK2 mutant | percent response, % at 10 µM | hit rate 2% among 5,900; in the data active = percent response mostly above about 71%, no sharp cut-off; inactive = mostly below about 38%;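 note: higher means compound restores mutant binding toward wildtype level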
MEKK3-MEK5 inh = confirmation of inhibitors of MEK5 binding to human MEKK3; binding response (% of control), % at 10 µM; AID 1894; bead flow cytometry, Alexa488-MEK5 binding to MEKK3; hits give low values; shares compounds with MEKK3 PB1 HTS; hit rate 1.8% among 5,900;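 active = binding response below 72% of control, or above a set upper limit, though filed actives all read lower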;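 note: 100% = DMSO only wells and 0% = binding blocked by excess unlabeled MEK5; lower values mean stronger disruption of MEK5 binding to MEKK3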
Cmpd fluor yeast = counter-screen for efflux pump inhibitors: compound fluorescence; shares compounds with Efflux pump inh; S. cerevisiae AD/pABC3, flow cytometry; fluorescence ratio to DMSO, % at 10 µM; hit rate 4% among 1,700;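 active = fluorescence ratio to DMSO above its plate's cutoff, the plate mean ratio plus 5 SD, cut at about 210% in these data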;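 note: unstained yeast with no Nile Red so the signal is compound autofluorescence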
Mdr1 pump inh = inhibitors of Candida albicans Mdr1 efflux pump | shares compounds with Efflux pump inh | S. cerevisiae AD/CaMDR1, Nile Red efflux, flow cytometry | inhibition, % at 10 µM | hit rate 1% among 1,700; in the data active = inhibition above about 26%;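 note: 0% = DMSO vehicle and 100% = reference inhibitor; higher means more Nile Red retained so more efflux inhibition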
CaCdr2 efflux inh = inhibitors of Candida albicans Cdr2 efflux pump. S. cerevisiae AD/CaCDR2, Nile Red retention, flow cytometry. Nile Red retention ratio vs DMSO, % at 10 µM. hit rate 4% among 1,700. shares compounds with Efflux pump inh; in the data active = Nile Red retention ratio vs DMSO above about 190%;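 note: higher ratio means more blocking of Cdr2 efflux of the dye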
Cdr1 pump inh = Candida Cdr1 efflux pump inhibition; shares compounds with Efflux pump inh; S. cerevisiae AD/CaCDR1, Nile Red efflux, flow cytometry; inhibition, % at 10 µM; hit rate 1% among 1,700; AID 588522;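 active = inhibition above the screen-wide mean plus twice its standard deviation, cut at about 32% in these data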
Numbers without * were called inactive; [ ] = remark or other dose.

CCOC(=O)c1c(-c2ccc(-c3ccccc3)cc2)csc1NC(=O)CNCCN(C)C was read as Efflux pump inh 2.6*, MEKK3 PB1 HTS 117, MEKK2mut PB1 HTS 69*, MEKK2 WT-MEK5 286*, MEKK2wt confirm 238*, MEKK2mut confirm 141*, MEKK3-MEK5 inh 115, Cmpd fluor yeast 116, Mdr1 pump inh 0, CaCdr2 efflux inh 108 and Cdr1 pump inh 0.
CCOC(=O)CSc1nc2cc(C)ccc2cc1C#N was read as Efflux pump inh 0, MEKK3 PB1 HTS 103, ABCB1 inh 0, MEKK2mut PB1 HTS -5, ABCG2 block 5 and MEKK2 WT-MEK5 101.
For NC1=NC[C@H](Cc2ccc(O)cc2)N1CCCCC1CCCCC1 the results were Efflux pump inh 1, MEKK3 PB1 HTS 112, MEKK2mut PB1 HTS 20, MEKK2 WT-MEK5 184*[inhibitor], MEKK2wt confirm 127, MEKK2mut confirm 40, MEKK3-MEK5 inh 106, Cmpd fluor yeast 98, Mdr1 pump inh 0, CaCdr2 efflux inh active and Cdr1 pump inh 0.
`CCC1=C(OC(=O)N(CC)CC)N2C(=O)OC(=NCCc3c[nH]c4ccccc34)[C@]2(Cc2ccccc2)[C@H]2C1=CC[C@H]1C(=O)N(CC(=O)OC)C(=O)[C@H]12` gave Efflux pump inh 7.3*, MEKK3 PB1 HTS 2.0*[inhibitor], MEKK2mut PB1 HTS 0, MEKK2 WT-MEK5 2.0*[inhibitor], MEKK2wt confirm 98, MEKK2mut confirm -4, MEKK3-MEK5 inh 99, Cmpd fluor yeast 113, Mdr1 pump inh 2, CaCdr2 efflux inh 135 and Cdr1 pump inh 0.
`CCCCCCOC(=O)C[N+](C)(C)CCOC1CC2CCC1(C)C2(C)C` (centres undefined) gave Efflux pump inh 2.6*, MEKK3 PB1 HTS 113, ABCB1 inh 0, MEKK2mut PB1 HTS 14, ABCG2 block 1, MEKK2 WT-MEK5 202*, MEKK2wt confirm 146, MEKK2mut confirm 23, MEKK3-MEK5 inh 106, Cmpd fluor yeast 108, Mdr1 pump inh 0, CaCdr2 efflux inh active and Cdr1 pump inh 0.
Cc1ccc(NC(=O)CCSc2nnnn2-c2ccc3c(c2)OCO3)cc1C was read as Efflux pump inh 0, MEKK3 PB1 HTS 101, ABCB1 inh 0, MEKK2mut PB1 HTS -3, ABCG2 block 1 and MEKK2 WT-MEK5 96.
Screening COc1ccc(/C(N)=N/OC(=O)Cc2cccs2)cc1OC returned Efflux pump inh 6.7*, MEKK3 PB1 HTS 150*, ABCB1 inh 0, MEKK2mut PB1 HTS 0, ABCG2 block 12, MEKK2 WT-MEK5 102, MEKK2wt confirm 93, MEKK2mut confirm -1, MEKK3-MEK5 inh 98, Cmpd fluor yeast 99, Mdr1 pump inh 0, CaCdr2 efflux inh 87 and Cdr1 pump inh 0.

Compound activity (PubChem)
